Assays:
Cannabinoid receptor 2 = Cannabinoid receptor 2 (Homo sapiens, UniProt P34972); test: Displacement of [3H]CP-55940 from human recombinant CB2 receptor expressed in HEK293 cells; format: cell-based
Homo sapiens = species: Homo sapiens; test: Selectivity for human CB2 over human CB1
Cannabinoid receptor 1 = Cannabinoid receptor 1 (Homo sapiens, UniProt P21554); test: biochemical; format: cell-based, HEK293
Mus musculus [1] = test: Effect on Swiss Albino mouse assessed as licking latency time at 0.06 mg/kg, po after 45 mins by hot plate test; format: functional
Mus musculus [2] = test: Effect on motor coordination in Swiss Albino mouse at 50 mg/kg, po after 30 mins by rotarod test; format: organism-based; set-up: dose 50 mg/kg, route oral; conditions: in vivo, 0.5 h
Outline: (§1)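 Mice were dosed orally in CMC vehicle and tested on a rotarod with a 3 cm diameter non-slip rotating rod, counting falls before dosing and at 15, 30 and 45 min after. Pretest scorers below 3 or above 6 falls were rejected. Ten mice per group. Mean ± SEM, ANOVA with Fisher PLSD, P<0.05.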

Mus musculus [3] = test: Antinociceptive activity in Swiss Albino mouse assessed as licking latency time at 50 mg/kg, po in presence of CB2 antagonist AM630 after 15 mins; format: functional
Outline: (§2)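 Mice held at 22 ± 1 °C on a 12 h light/dark cycle and given oral doses in CMC vehicle. In the hot-plate test the container was kept at 52.5 ± 0.1 °C and the endpoint was licking of the fore or hind paws, timed before dosing and after it. Pretest scorers below 12 s or above 18 s were rejected. Cut-off 45 s. AM630 0.6 mg/kg po given simultaneously. Mean ± SEM, ANOVA with Fisher PLSD, P<0.05.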

Mus musculus [4] = test: Effect on motor coordination in Swiss Albino mouse at 50 mg/kg, po after 15 mins by rotarod test; format: organism-based; set-up: dose 50 mg/kg, route oral; conditions: in vivo, 0.25 h; outline: as §1
Mus musculus [5] = test: Antinociceptive activity in Swiss Albino mouse assessed as licking latency time at 10 mg/kg, po after 30 mins by hot plate test; format: functional; outline: as §2
Mus musculus [6] = test: Effect on Swiss Albino mouse assessed as licking latency time at 0.06 mg/kg, po after 30 mins by hot plate test; format: functional
Mus musculus [7] = test: Effect on Swiss Albino mouse assessed as licking latency time at 0.06 mg/kg, po after 15 mins by hot plate test; format: functional
Mus musculus [8] = test: Antinociceptive activity in Swiss Albino mouse assessed as licking latency time at 30 mg/kg, po after 30 mins by hot plate test; format: functional; outline: as §2
Mus musculus [9] = test: Antinociceptive activity in Swiss Albino mouse assessed as licking latency time at 30 mg/kg, po after 45 mins by hot plate test; format: functional; outline: as §2
Mus musculus [10] = test: Antinociceptive activity in Swiss Albino mouse assessed as licking latency time at 30 mg/kg, po after 15 mins by hot plate test; format: functional; outline: as §2
Mus musculus [11] = test: Antinociceptive activity in Swiss Albino mouse assessed as licking latency time at 10 mg/kg, po after 15 mins by hot plate test; format: functional; outline: as §2
Mus musculus [12] = test: Effect on motor coordination in Swiss Albino mouse at 50 mg/kg, po after 45 mins by rotarod test; format: organism-based; set-up: dose 50 mg/kg, route oral; conditions: in vivo, 0.75 h; outline: as §1
Mus musculus [13] = test: Antinociceptive activity in Swiss Albino mouse assessed as licking latency time at 50 mg/kg, po after 45 mins by hot plate test; format: functional; outline: as §2
Mus musculus [14] = test: Antinociceptive activity in Swiss Albino mouse assessed as licking latency time at 50 mg/kg, po in presence of CB2 antagonist AM630 after 30 mins; format: functional; outline: as §2
Mus musculus [15] = test: Antinociceptive activity in Swiss Albino mouse assessed as licking latency time at 50 mg/kg, po in presence of CB2 antagonist AM630 after 45 mins; format: functional; outline: as §2
Mus musculus [16] = test: Antinociceptive activity in Swiss Albino mouse assessed as licking latency time at 50 mg/kg, po after 15 mins by hot plate test; format: functional; outline: as §2
Mus musculus [17] = test: Antinociceptive activity in Swiss Albino mouse assessed as licking latency time at 50 mg/kg, po after 30 mins by hot plate test; format: functional; outline: as §2
Mus musculus [18] = test: Antinociceptive activity in Swiss Albino mouse assessed as licking latency time at 10 mg/kg, po after 45 mins by hot plate test; format: functional; outline: as §2

Cannabinoid receptor 2, sequence (P34972 whole entry): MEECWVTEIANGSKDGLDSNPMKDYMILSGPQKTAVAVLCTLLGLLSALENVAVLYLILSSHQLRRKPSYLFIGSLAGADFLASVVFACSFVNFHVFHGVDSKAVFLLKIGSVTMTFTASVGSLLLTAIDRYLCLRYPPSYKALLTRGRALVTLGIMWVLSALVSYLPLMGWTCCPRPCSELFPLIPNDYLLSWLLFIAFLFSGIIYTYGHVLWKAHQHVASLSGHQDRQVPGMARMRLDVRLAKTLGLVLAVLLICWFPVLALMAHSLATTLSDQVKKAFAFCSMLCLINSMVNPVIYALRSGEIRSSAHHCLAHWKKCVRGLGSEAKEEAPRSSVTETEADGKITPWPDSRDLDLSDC
Cannabinoid receptor 1, sequence (P21554 whole entry): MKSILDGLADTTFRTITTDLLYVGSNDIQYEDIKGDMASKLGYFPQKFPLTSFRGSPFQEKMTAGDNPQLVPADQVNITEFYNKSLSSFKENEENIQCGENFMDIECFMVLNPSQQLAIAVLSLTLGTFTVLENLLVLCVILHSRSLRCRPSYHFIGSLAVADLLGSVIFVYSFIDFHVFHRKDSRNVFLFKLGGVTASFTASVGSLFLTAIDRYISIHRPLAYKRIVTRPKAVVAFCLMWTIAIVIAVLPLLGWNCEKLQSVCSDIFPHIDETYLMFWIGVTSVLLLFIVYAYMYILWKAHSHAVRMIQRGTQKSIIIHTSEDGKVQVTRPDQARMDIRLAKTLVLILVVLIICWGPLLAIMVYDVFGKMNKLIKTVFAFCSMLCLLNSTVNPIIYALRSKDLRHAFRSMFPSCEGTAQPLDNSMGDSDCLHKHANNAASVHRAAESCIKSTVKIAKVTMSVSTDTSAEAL

## COc1ccc(C(=O)c2c(C)n(CCN3CCOCC3)c3cc(I)ccc23)cc1
Cannabinoid receptor 2
  Ki: 36 nM

## O=C(NC1CCCCCC1)c1cn(CCN2CCOCC2)c2ccccc2c1=O
Homo sapiens
  Ratio Ki: 10.3
Cannabinoid receptor 1
  Ki: 290 nM
Cannabinoid receptor 2
  Ki: 28 nM

## CCCCC/C=C\C/C=C\C/C=C\C/C=C\CCCC(=O)NCCCl
Homo sapiens
  Ratio Ki: 0.06
Cannabinoid receptor 1
  Ki: 5.3 nM
Cannabinoid receptor 2
  Ki: 95 nM

## COc1ccc2c(=O)c(C(=O)NC3CCCCC3)cn(Cc3ccccc3)c2c1
Cannabinoid receptor 2
  Ki: 79 nM

## O=c1c2cn(Cc3ccccc3)c3cc(Cl)ccc3c-2nn1C1CCCCC1
Homo sapiens
  Ratio Ki: 0.34
Cannabinoid receptor 1
  Ki: 560 nM
Cannabinoid receptor 2
  Ki: 1640 nM

## O=c1c2cn(CCN3CCOCC3)c3ccccc3c-2nn1C1CCCCC1
Cannabinoid receptor 1
  Ki: > 5600 nM
Cannabinoid receptor 2
  Ki: > 7900 nM

## O=c1c2cn(Cc3ccccc3)c3ccccc3c-2nn1C1CCCCC1
Homo sapiens
  Ratio Ki: 0.78
Cannabinoid receptor 1
  Ki: 620 nM
Cannabinoid receptor 2
  Ki: 790 nM

## Nc1ccc2c(=O)cc(C(=O)NC3CCCCC3)n(Cc3ccccc3)c2n1
Homo sapiens
  Ratio Ki: 0.71
Cannabinoid receptor 1
  Ki: 5600 nM
Cannabinoid receptor 2
  Ki: 7900 nM

## CCCCCCC(C)(C)c1cc(O)c2c(c1)OC(C)(C)[C@@H]1CC=C(CO)C[C@@H]21
Cannabinoid receptor 1
  Ki: 0.18 nM

## COc1ccc2c(=O)c(C(=O)NC3CCCCC3)cn(Cc3ccccc3)c2n1
Mus musculus [1]
  Activity: 16.3 s
Homo sapiens
  Ratio Ki: 51
Mus musculus [2]
  Activity: 0.2
Mus musculus [3]
  Activity: 18.1 s
Mus musculus [4]
  Activity: 0.7
Mus musculus [5]
  Activity: 18.5 s
Mus musculus [6]
  Activity: 18 s
Mus musculus [7]
  Activity: 16.6 s
Cannabinoid receptor 1
  Ki: 560 nM
Mus musculus [8]
  Activity: 19.5 s
Mus musculus [9]
  Activity: 17.4 s
Cannabinoid receptor 2
  Ki: 11 nM
Mus musculus [10]
  Activity: 16.6 s
Mus musculus [11]
  Activity: 17.1 s
Mus musculus [12]
  Activity: 0.2
Mus musculus [13]
  Activity: 18.2 s
Mus musculus [14]
  Activity: 19.2 s
Mus musculus [15]
  Activity: 17.6 s
Mus musculus [16]
  Activity: 19.2 s
Mus musculus [17]
  Activity: 22.5 s
Mus musculus [18]
  Activity: 16.7 s

## O=c1c2cn(CCN3CCOCC3)c3ccccc3c-2nn1-c1ccccc1
Homo sapiens
  Ratio Ki: 1.2
Cannabinoid receptor 1
  Ki: 2800 nM
Cannabinoid receptor 2
  Ki: 2280 nM

## O=C(NC1CCCCCC1)c1cn(Cc2ccccc2)c2ccccc2c1=O
Homo sapiens
  Ratio Ki: 2.6
Cannabinoid receptor 1
  Ki: 17 nM
Cannabinoid receptor 2
  Ki: 6.4 nM

## COc1ccc2c(=O)c(C(=O)NC3CCCCC3)cn(CCN3CCOCC3)c2c1
Homo sapiens
  Ratio Ki: 37
Cannabinoid receptor 1
  Ki: 2920 nM
Cannabinoid receptor 2
  Ki: 79 nM

## CN(C)c1ccc2c(=O)c(C(=O)NC3CCCCC3)cn(CCN3CCOCC3)c2n1
Cannabinoid receptor 1
  Ki: > 5600 nM
Cannabinoid receptor 2
  Ki: 94 nM
